Data: ChEMBL document CHEMBL1208681, “Synthesis and antitumor activities of novel 1,4-disubstituted phthalazine derivatives” (Eur J Med Chem, 2010)

How the values were obtained:
A549 [1] = assay: Cytotoxicity against human A549 cells after 72 hrs by MTT assay; assay type: functional, cell-based
In short: (§1)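 Cells grown in MEM with 10% FBS. About 4 × 10^3 cells per well were seeded and held 24 h at 37 °C in 5% CO2. Compounds were added at the indicated final concentrations for 72 h. MTT was added to 5 µg/mL final for 4 h at 37 °C. Formazan was dissolved in DMSO and read at 492 nm against 630 nm reference. Each line was tested twice; IC50 is the mean of two determinations.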

HT-29 [2] = assay: Cytotoxicity against human HT-29 cells after 72 hrs by MTT assay; assay type: functional, cell-based; in short: as §1
MDA-MB-231 [3] = assay: Cytotoxicity against human MDA-MB-231 cells after 72 hrs by MTT assay; assay type: functional, cell-based; settings: MDA-MB-231, 72 h; in short: as §1
A549 [4] = assay: Ratio of IC50 for compound to IC50 for PTK-787 for human A549 cells; assay type: functional
HT-29 [5] = assay: Ratio of IC50 for compound to IC50 for PTK-787 for human HT-29 cells; assay type: functional
MDA-MB-231 [6] = assay: Ratio of IC50 for compound to IC50 for PTK-787 for human MDA-MB-231 cells; assay type: functional
[7] = Homo sapiens, HT-29, 72 h, read-out: IC50
[8] = Homo sapiens, A549, 72 h, read-out: IC50

Cc1ccc(NC(=O)CN2CCN(c3nnc(Cc4ccccc4)c4ccccc34)CC2)c(C)c1
IC50 (A549 [1]; a549): Not Active | IC50 (HT-29 [2]; ht-29): Not Active | IC50 (MDA-MB-231 [3]): 180 µM

O=C(CN1CCN(c2nnc(Cc3ccccc3)c3ccccc23)CC1)Nc1ccc(F)c(Cl)c1
IC50 (A549 [1]; a549): Not Active | IC50 (HT-29 [2]; [7]): 13.3 µM | IC50 (MDA-MB-231 [3]): 7.36 µM

O=C(CN1CCN(c2nnc(Cc3ccncc3)c3ccccc23)CC1)Nc1ccc(F)c(Cl)c1
IC50 (A549 [1]; [8]): 12.3 µM | IC50 (HT-29 [2]; [7]): 0.88 µM | IC50 (MDA-MB-231 [3]): 0.004 µM

Cc1cccc(Cl)c1NC(=O)CN1CCN(c2nnc(Cc3ccncc3)c3ccccc23)CC1
IC50 (A549 [1]; [8]): 7.19 µM | IC50 (HT-29 [2]; [7]): 22.6 µM | IC50 (MDA-MB-231 [3]): 2.67 µM

Cc1ccc(F)cc1NC(=O)CN1CCN(c2nnc(Cc3ccncc3)c3ccccc23)CC1
IC50 (A549 [1]; [8]): 38.9 µM | IC50 (HT-29 [2]; [7]): 0.47 µM | IC50 (MDA-MB-231 [3]): 0.0064 µM

COc1ccc(NC(=O)CN2CCN(c3nnc(Cc4ccccc4)c4ccccc34)CC2)cc1OC
IC50 (A549 [1]; a549): Not Active | IC50 (HT-29 [2]; [7]): 145 µM | IC50 (MDA-MB-231 [3]): 32.2 µM

Cc1ccccc1NC(=O)CN1CCN(c2nnc(Cc3ccccc3)c3ccccc23)CC1
IC50 (A549 [1]; a549): Not Active | IC50 (HT-29 [2]; [7]): 113 µM | IC50 (MDA-MB-231 [3]): 17.3 µM

O=C(CN1CCN(c2nnc(Cc3ccncc3)c3ccccc23)CC1)Nc1ccc(Br)cc1
IC50 (A549 [1]; [8]): 2.71 µM | IC50 (HT-29 [2]; [7]): 1.99 µM | IC50 (MDA-MB-231 [3]): 0.019 µM

O=C(CN1CCN(c2nnc(Cc3ccccc3)c3ccccc23)CC1)Nc1cccc(F)c1
IC50 (A549 [1]; [8]): 130 µM | IC50 (HT-29 [2]; [7]): 95 µM | IC50 (MDA-MB-231 [3]): 3.73 µM

Cc1cccc(Cl)c1NC(=O)CN1CCN(c2nnc(Cc3ccccc3)c3ccccc23)CC1
IC50 (A549 [1]; [8]): 7.42 µM | IC50 (HT-29 [2]; [7]): 53.6 µM | IC50 (MDA-MB-231 [3]): 3.92 µM

Cc1ccc(F)cc1NC(=O)CN1CCN(c2nnc(Cc3ccccc3)c3ccccc23)CC1
IC50 (A549 [1]; a549): Not Active | IC50 (HT-29 [2]; [7]): 170 µM | IC50 (MDA-MB-231 [3]): 19.2 µM

O=C(CN1CCN(c2nnc(Cc3ccccc3)c3ccccc23)CC1)Nc1cc(C(F)(F)F)ccc1Cl
IC50 (A549 [1]; [8]): 89 µM | IC50 (HT-29 [2]; [7]): 66.8 µM | IC50 (MDA-MB-231 [3]): 19.5 µM

O=C(CN1CCN(c2nnc(Cc3ccncc3)c3ccccc23)CC1)Nc1ccc(F)c(F)c1
IC50 (A549 [1]; [8]): 3.79 µM | IC50 (HT-29 [2]; [7]): 2.32 µM | IC50 (MDA-MB-231 [3]): 0.00084 µM | Ratio IC50 (A549 [4]): 5.6 | Ratio IC50 (HT-29 [5]): 10.8 | Ratio IC50 (MDA-MB-231 [6]): 69000

O=C(CN1CCN(c2nnc(Cc3ccccc3)c3ccccc23)CC1)Nc1ccc(Br)cc1
IC50 (A549 [1]; [8]): 2 µM | IC50 (HT-29 [2]; [7]): 60.2 µM | IC50 (MDA-MB-231 [3]): 12.4 µM

O=C(CN1CCN(c2nnc(Cc3ccncc3)c3ccccc23)CC1)Nc1c(F)cccc1F
IC50 (A549 [1]; [8]): 54.4 µM | IC50 (HT-29 [2]; [7]): 28.7 µM | IC50 (MDA-MB-231 [3]): 1.9 µM

O=C(CN1CCN(c2nnc(Cc3ccccc3)c3ccccc23)CC1)Nc1c(F)cccc1F
IC50 (A549 [1]; [8]): 84.5 µM | IC50 (HT-29 [2]; [7]): 19.7 µM | IC50 (MDA-MB-231 [3]): 5.49 µM

Cc1ccccc1NC(=O)CN1CCN(c2nnc(Cc3ccncc3)c3ccccc23)CC1
IC50 (A549 [1]; [8]): 43.1 µM | IC50 (HT-29 [2]; [7]): 15 µM | IC50 (MDA-MB-231 [3]): 0.2 µM

COc1ccc(NC(=O)CN2CCN(c3nnc(Cc4ccncc4)c4ccccc34)CC2)cc1OC
IC50 (A549 [1]; [8]): 26.5 µM | IC50 (HT-29 [2]; [7]): 40.1 µM | IC50 (MDA-MB-231 [3]): 0.1 µM

Cc1ccc(NC(=O)CN2CCN(c3nnc(Cc4ccncc4)c4ccccc34)CC2)c(C)c1
IC50 (A549 [1]; [8]): 45 µM | IC50 (HT-29 [2]; [7]): 1.93 µM | IC50 (MDA-MB-231 [3]): 0.24 µM

O=C(CN1CCN(c2nnc(Cc3ccccc3)c3ccccc23)CC1)Nc1cccc(Br)c1
IC50 (A549 [1]; a549): Not Active | IC50 (HT-29 [2]; [7]): 13.4 µM | IC50 (MDA-MB-231 [3]): 3.88 µM

O=C(CN1CCN(c2nnc(Cc3ccncc3)c3ccccc23)CC1)Nc1cccc(Br)c1
IC50 (A549 [1]; [8]): 1.53 µM | IC50 (HT-29 [2]; [7]): 1.35 µM | IC50 (MDA-MB-231 [3]): 0.0017 µM

O=C(CN1CCN(c2nnc(Cc3ccccc3)c3ccccc23)CC1)Nc1ccc(F)c(F)c1
IC50 (A549 [1]; [8]): 10.1 µM | IC50 (HT-29 [2]; [7]): 9.51 µM | IC50 (MDA-MB-231 [3]): 2.75 µM

O=C(CN1CCN(c2nnc(Cc3ccncc3)c3ccccc23)CC1)Nc1cccc(F)c1
IC50 (A549 [1]; [8]): 4.6 µM | IC50 (HT-29 [2]; [7]): 6.13 µM | IC50 (MDA-MB-231 [3]): 0.0044 µM

O=C(CN1CCN(c2nnc(Cc3ccncc3)c3ccccc23)CC1)Nc1ccc(F)c(C(F)(F)F)c1
IC50 (A549 [1]; [8]): 16 µM | IC50 (HT-29 [2]; [7]): 1.11 µM | IC50 (MDA-MB-231 [3]): 0.0019 µM

Clc1ccc(Nc2nnc(Cc3ccncc3)c3ccccc23)cc1 [VATALANIB]
IC50 (A549 [1]; [8]): 21.2 µM | IC50 (HT-29 [2]; [7]): 22.1 µM | IC50 (MDA-MB-231 [3]): 57.7 µM

O=C(CN1CCN(c2nnc(Cc3ccncc3)c3ccccc23)CC1)Nc1cc(C(F)(F)F)ccc1Cl
IC50 (A549 [1]; [8]): 1.85 µM | IC50 (HT-29 [2]; [7]): 4.81 µM | IC50 (MDA-MB-231 [3]): 0.0037 µM

O=C(CN1CCN(c2nnc(Cc3ccccc3)c3ccccc23)CC1)Nc1ccc(F)c(C(F)(F)F)c1
IC50 (A549 [1]; [8]): 2.48 µM | IC50 (HT-29 [2]; [7]): 4.59 µM | IC50 (MDA-MB-231 [3]): 0.76 µM
